# Screens (PubChem BioAssay)
# DTT redox prof: compounds producing H2O2 with reducing agent – biochemical, NIH compound library profiling, artefact control for MLSCN library redox annotation, primary screen; DTT-dependent redox cycling H2O2, phenol red/HRP absorbance; 100% = 100 µM peroxide control, 0% = buffer; activation, % at 10 µM; 0.03% of 200,000 active;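 active = activation of at least 50% relative to the plate's high and low controls in the primary single-dose screen; inactive = activation below 50%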;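 also: compound incubated with DTT at 0.8 mM final as the reducing agent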
# GSTO1 inh: blocks human GSTO1 in RBBP9 counter-screen; recombinant GSTO1, activity-based probe fluorescence polarization; inhibition, % at 5.96 µM; 1.1% of 300,000 active; AID 1974;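 active = inhibition above the campaign mean inhibition plus 3 SD, cut at about 35% in these data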;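 also: 0% = GSTO1-1 with DMSO and 100% = wells lacking GSTO1-1 enzyme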
# Target sequence (P78417 whole entry, looked up): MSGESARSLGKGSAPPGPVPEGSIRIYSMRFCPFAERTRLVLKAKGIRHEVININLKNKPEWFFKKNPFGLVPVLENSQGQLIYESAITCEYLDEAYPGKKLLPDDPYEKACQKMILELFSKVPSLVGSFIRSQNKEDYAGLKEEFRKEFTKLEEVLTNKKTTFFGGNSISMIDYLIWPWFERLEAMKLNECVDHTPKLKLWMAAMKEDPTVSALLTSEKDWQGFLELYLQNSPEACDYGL
# UBC9 SUMO inh: SUMOylation inhibition; HTRF SUMOylation assay, SAE1/SAE2 + UBC9, in vitro; inhibition, % at 35 µM; 0.36% of 290,000 active; AID 2006; in the data active = inhibition above about 50%, passing the limit was not always enough
# Target sequence (P63279 whole entry, looked up): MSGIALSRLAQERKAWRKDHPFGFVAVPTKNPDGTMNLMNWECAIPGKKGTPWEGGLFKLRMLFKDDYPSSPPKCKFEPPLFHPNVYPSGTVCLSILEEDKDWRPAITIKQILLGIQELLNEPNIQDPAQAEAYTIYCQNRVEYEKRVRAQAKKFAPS
# HKDC1 inh: blocks human hexokinase HKDC1 activity | 0.16% of 340,000 active | AID 493160 | inhibition, % at 20 µM | recombinant HKDC1, G6PDH/diaphorase resazurin coupled fluorescence | Q2TB90;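 active = inhibition above about 35% when tested at 20 µM, limit read from the data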;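 also: plate controls were DMSO wells with enzyme for no effect and DMSO wells lacking enzyme for full effect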
#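 Test system: recombinant HKDC1 (HK5) hexokinase enzyme, produced in-house / Doses: 20 µM test compound, 1% DMSO / Timing: 90 min, room temperature / Detection: G6PDH/diaphorase-coupled fluorescence, 1 mM NADP, 100 µM resazurin, 525/613 nm / Control set: DMSO wells with and without enzyme mix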
# Apaf-1 inh: inhibitors of human Apaf-1 apoptosome; reconstituted apoptosome caspase-3 activity, DEVD-Rh110 fluorescence; inhibition, % at 20 µM; 0.71% of 330,000 active; active = inhibition of at least 40% at 20 µM;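 also: plate controls were DMSO wells for no effect and DEVD-CHO caspase inhibitor wells for full effect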
#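 Medium: Hepes buffer, pH 7.5 / System: biochemical Apaf-1 apoptosome reconstitution / Measured by: Rh110 fluorescence, excitation 480 nm, emission 540 nm / Times: compound with Apaf-1, dATP, procaspase-3 30 min, then 50 min reaction, room temperature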
# GSTO1 inh conf: confirmation of human GSTO1 inhibitors | shares compounds with GSTO1 inh | 54% of 2,400 active | recombinant GSTO1, probe fluorescence polarization | inhibition, % at 5.96 µM | AID 2176;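 active = inhibition above the primary screen's cutoff, its mean inhibition plus 3 SD, cut at about 35% in these data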;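 also: loss of polarization as inhibitors block binding of rhodamine sulfonate ester activity probe; 0% = GSTO1 with DMSO and 100% = wells lacking GSTO1 enzyme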
# Apaf-1 inh conf: confirmation of Apaf-1 inhibitors; shares compounds with Apaf-1 inh; reconstituted apoptosome, caspase-3 DEVD-Rh110 fluorescence; inhibition, % at 20 µM; 25% of 1,800 active; AID 504614;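 active = mean inhibition of at least 40% at 20 µM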;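 also: plate controls were DMSO wells for no effect and DEVD-CHO caspase inhibitor control wells for full effect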
# Rh110 quench: Rh110 signal interference in Apaf-1 inhibitor counter-screen. activation (fluorescence interference), % at 20 µM. 1,800 tested, under 10 active. shares compounds with Apaf-1 inh. Rh110 fluorescence interference, quenched caspase reaction. AID 504615;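 active = signal rise of 40% or more at 20 µM, treated as a fluorescence artifact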
# Apaf1 inh interf: counter-screen for Apaf-1 inhibitors: fluorescence interference, dose response. fluorescence interference counterscreen, Apaf-1 assay format. AID 588538. shares compounds with Apaf-1 inh. 460 tested, under 10 active. IC50, µM; call rule not given here
# HKDC1 act conf: confirmation of human HKDC1 activators; shares compounds with HKDC1 inh; recombinant HKDC1, G6PDH/diaphorase resazurin fluorescence; active compounds read low; inhibition, % at 20 µM; 14% of 740 active; AID 504708;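 active = inhibition at or below a set negative limit, negative inhibition meaning the enzyme was activated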
# The depositor's hits bear a star; · = no result given; ! = repeats disagree. In the library only some 1.4% were active in any assay of this set; here they are far more common.
SMILES,DTT redox prof,GSTO1 inh,UBC9 SUMO inh,HKDC1 inh,Apaf-1 inh,GSTO1 inh conf,Apaf-1 inh conf,Rh110 quench,others
Cc1cc(C)c2c(c1)NC(C(=O)O)C1CC=CC21 (configuration not stated),·,18,24,12,20,·,·,·,
O=c1cc(-c2cccc([N+](=O)[O-])c2)[nH][nH]1,0,38*,-5,1,68*,9,18,11,
CCOc1cc(C(=O)N2CCC3(CC2)NCCc2[nH]cnc23)cc(OCC)c1OCC,·,-6,·,-6,-7,·,·,·,
CCCCn1c(N)c(N(CCOC)C(=O)c2sc3cc(F)ccc3c2Cl)c(=O)[nH]c1=O,·,1,·,4,5,·,·,·,
O=[N+]([O-])c1ccc(C=Nc2ccc(Cl)c([N+](=O)[O-])c2)s1,-2,·,51,·,19,·,·,·,
O=C1CCCC2=C1C1(O)C(=O)c3ccccc3C1(O)O2 (configuration not stated),1,70*,31,-6,92*,68*,72*,-1,Apaf1 inh interf=>100
O=C(O)c1cc(O)c2c(c1)[C@@H]([C@H]1c3cc(C(=O)O)cc(O)c3C(=O)c3c(O[C@@H]4O[C@H](CO)[C@@H](O)[C@H](O)[C@H]4O)cccc31)c1cccc(OC3O[C@H](CO)[C@@H](O)[C@H](O)[C@H]3O)c1C2=O (some centres not stated),·,84*,·,83*,95*,80*,·,·,HKDC1 act conf=51
Oc1c(Br)cc(C=Nc2ccc3nc(-c4ccccc4)[nH]c3c2)c(O)c1Br,-1,53*,44,7,65*,42*,38,1,
Cc1cc(C)c(O)c(CN(C)Cc2cc(Cl)cc(Cl)c2O)c1,·,·,·,0,·,·,·,·,
O=C1C=C(Nc2ccccc2C(=O)O)c2ccccc2C1=O,·,75*,·,46*,91*,88*,93*,-1,Apaf1 inh interf=>100;HKDC1 act conf=44
O=C(CN(C(=O)CCC(=O)Nc1ccccn1)c1ccc2c(c1)OCO2)NCc1ccc(F)cc1,·,0,5,-46,-3,·,·,·,HKDC1 act conf=31
CC1CC(C)CN(CCCNS(=O)(=O)c2cc(Br)cc3c2N(C(=O)C2CC2)CC3)C1 (configuration not stated),·,3,14,-4,4,·,·,·,
O=C1C(Cl)=C(N2CCC(C(=O)O)CC2)C(=O)c2ccccc21,·,80*,·,50*,75*,79*,53*,2,Apaf1 inh interf=>100;HKDC1 act conf=57
O=C1C=C(N2CCOCC2)c2ccccc2C1=O,·,90*,96*,77*,98*,99*,100*,-3,Apaf1 inh interf=>100;HKDC1 act conf=79
COc1ccc(CCC(=O)NCC(c2ccco2)N2CCc3ccccc32)cc1 (configuration not stated),·,2,·,-5,19,·,·,·,
Cn1ncc(N=Cc2ccccc2)c1C(N)=O,-1,-1,6,-5,-16,·,·,·,
CCCCCC(=O)Nc1ccc2oc(-c3cncc(Br)c3)nc2c1,1,5,20,-7,-10,·,·,·,
CSc1nncc(/C(C)=N\Nc2ccccc2)n1,-6,38*,-18,-2,70*,6,8,-7,
CCOC(=O)C1CCN(C(=O)Nc2ccc3nc(-c4ccco4)c(-c4ccco4)nc3c2)CC1,1,80*,73*,43*,70*,32,·,·,HKDC1 act conf=0
Cc1c2ccccc2nc2ccccc12,·,4,·,2,18,·,·,·,
COc1ccc(/C=N/N2C(C)CCCC2C)cc1O (configuration not stated),·,-2,11,-2,3,·,·,·,
COC(=O)c1ccccc1NC1=C/C(=N\S(=O)(=O)c2ccc(C(=O)O)cc2)c2ccccc2C1=O,·,86*,92*,82*,95*,85*,97*,4,Apaf1 inh interf=>100;HKDC1 act conf=86
COC(=O)c1ccccc1NC1=C/C(=N\S(=O)(=O)c2cccs2)c2ccccc2C1=O,0,79*,58,39*!,92*,84*,94*,14,Apaf1 inh interf=>100;HKDC1 act conf=39
CC(C)=CCC1=C(OCC(=O)O)C(=O)c2ccccc2C1=O,·,89*,94,23,95*,85*,88*,-8,Apaf1 inh interf=>100
CCN(CC(=O)Nc1ccc(OC)cc1)C(=O)c1ccc2c(c1)NC(=O)CS2,·,·,·,-3,-3,·,·,·,
SMILES,DTT redox prof,GSTO1 inh,UBC9 SUMO inh,HKDC1 inh,Apaf-1 inh,GSTO1 inh conf,Apaf-1 inh conf,Rh110 quench,others
Cc1[nH]n(-c2ccccc2)c(=O)c1-c1ccccc1,-3,-8,-8,1,3,·,·,·,
CC1CCN(CCC(=O)N/N=C/c2ccc([N+](=O)[O-])cc2)CC1,-1,6,4,-4,1,·,·,·,
CSC1=NC(=O)/C(=C\c2cccc3ccccc23)S1,1,-20,-3,33,5,·,·,·,HKDC1 act conf=-11
CCOc1cccc(CNc2ccc(O)cc2)c1OCc1ccccc1Cl,1,77*,25,14,97*,5,26,8,
Oc1c(Br)cc(Br)cc1CNc1cccc2cccnc12,·,67*,75*,25,92*,92*,59*,10,Apaf1 inh interf=>100
O=c1c2ccccc2nc(/C=C/c2cccnc2)n1CCc1ccccc1,·,-10,49,34,19,·,·,·,HKDC1 act conf=39
Cc1cccnc1NC(=O)CN1C(=O)NC(C)(c2ccc3ccccc3c2)C1=O (configuration not stated),·,-1,·,1,5,·,·,·,
Cc1nc([N+](=O)[O-])cn1CC(=O)c1ccc(F)cc1,·,-5,10,-3,-1,·,·,·,
Cc1[nH]n(-c2ccccc2)c(=O)c1C(C[N+](=O)[O-])c1ccccc1Cl (configuration not stated),0,43*,22,1,79*,16,38,10,
CN(C)c1ccc(NC(=O)Oc2ccccc2)cc1,0,39*,-116,1,48*,7,11,3,
c1ccc(CN=C2NN=C(c3ccccc3)CS2)cc1,-2,10,6,-14,10,·,·,·,
O=C(NCCN1CCNC1=O)C1CCC(=O)N(Cc2cccc(C(F)(F)F)c2)C1 (configuration not stated),·,5,3,-5,10,·,·,·,
